Results published in PubChem BioAssay.
Inconclusive results are not listed. Calls of active or inactive are those of the source.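 How the source made its calls, unless noted: active means RAM network inhibition above 8.4% in each of two replicates, 3 SD over the compound average; inconclusive means above 8.4% inhibition in only one replicate; inactive means 8.4% inhibition or less in each replicate.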

Experiments:
[1] = S. cerevisiae growth inhibition in permissive medium (OD615), pilot counter-assay for S. cerevisiae lifespan shortening project, permissive growth control (AID 705;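 active means growth inhibition above 25% in both replicates, a cutoff set 3 SD above the mean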); conditions: OD615, 24 h, at 10 µM, stronger effect = higher value
Method in brief: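 System: Engineered DeaD yeast | Buffer or medium: SC raffinose/galactose permissive medium | Doses: 10 µM single dose, 0.25% DMSO | Times: 24 h exposure, 30 °C | Measured by: OD615 turbidity read | Read-out: Yeast growth inhibition indicated by reduced 24 h OD615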

[2] = S. cerevisiae growth inhibition in restrictive medium, OD615, pilot screen, restrictive growth control, yeast lifespan reduction project (AID 706;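 active means growth inhibition above a set limit, 3 SD over mean compound inhibition, in both replicates, cut at about 43% in these data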;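 further: modified DeaD lifespan yeast strain shifted to restrictive glucose medium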); conditions: OD615, 48 h, at 10 µM, stronger effect = higher value
Method in brief: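 Assay system: engineered S. cerevisiae DeaD strain; Buffer or medium: CSMM-D glucose medium; Dosing: 10 µM compound, 0.25% DMSO; Times: cell pre-growth 4 h, compound exposure 48 h, 30 °C; Detection: absorbance (optical density) measured at 615 nm.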

[3] = doxorubicin toxicity protection in MRP-1 cells – H69AR cells, CellTiter-Glo, duplicate, MRP-1 activator project, pilot screen (AID 807;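 active means viability increase at or above a cutoff of the median across tested compounds plus 3 SD, cut at about 8.5% in these data, passing the limit was not always enough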;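 further: compound pretreatment 18-22 h then 72 h combined with doxorubicin; 0% = doxorubicin alone and 100% = vehicle without doxorubicin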); conditions: H69AR viability with doxorubicin, CellTiter-Glo luminescence; at 10 µM; stronger effect = higher value
[4] = viability of HCT116 without oncogenic beta-catenin – human colon tumor cells, pilot screen (AID 823;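 active means cell viability at or below a set limit in both duplicate runs, the limit being the all-compound median minus 4 SD, cut at about 23% in these data, passing the limit was not always enough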;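 further: 0% = wells killed by 20 µM Hyamine and 100% = untreated DMSO cell wells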); conditions: HCT116 beta-catenin knockout viability, CellTiter-Glo, 60 h; at 10 µM; stronger effect = lower value
[5] = viability of PTEN-null HCT116 cells – cell-based, HCT116 clonal line, CellTiter-Glo, pilot screen (AID 824;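 active means viability at or below 27.92% in each of two runs, the all-compound median minus 4 SD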;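 further: 0% = 20 µM Hyamine control and 100% = vehicle cell control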); conditions: HCT116 PTEN-deleted viability, 60 h, at 10 µM, stronger effect = lower value
[6] = RAM pathway blockade in budding yeast – dse1pr::URA3 reporter, 5-FOA selection, pilot screen (AID 869;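 active means inhibition over a set limit, the all-compound mean plus 3 SD, in both replicate runs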;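 further: 0% = DMSO wells with no growth and 100% = 10 µM 1-NA-PP1 with full growth; RAM network block rescues cells from 5-FOA so hits raise OD615 growth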); conditions: S. cerevisiae dse1pr::URA3 5-FOA growth, OD615, 2 d; at 10 µM; stronger effect = higher value; strain carries analog-sensitive mutant Cbk1 kinase
[7] = RAM signaling pathway blockade in yeast – S. cerevisiae, Pdr1DBD-CYC8 efflux-inhibited sensitized strain, primary screen (AID 1298);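 further: 0% = DMSO untreated cells without growth and 100% = 10 µM 1-NA-PP1 full growth; higher means more yeast growth rescued from 5-FOA killing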; conditions: S. cerevisiae cbk1-as DSE1-URA3 strain, 5-FOA growth OD615, 2 d; at 50 µM; stronger effect = higher value

O=C(c1ccccc1)N1CCN(c2ccc(NCc3ccc4c(c3)OCO4)cc2)CC1
inactive: growth inhibition [1] -15.1% | growth inhibition [2] -14.4% | viability increase [3] -3.84% | viability [4] 64.7% | viability [5] 75.8% | inhibition [6] 1.77% | RAM network inhibition [7] 6.1%

O=C(NCCCN1CCOCC1)C1CCC(=O)N1CCc1ccccc1 (configuration not stated)
inactive: growth inhibition [1] -0.765% | growth inhibition [2] -7.29% | viability increase [3] -0.18% | viability [4] 103% | viability [5] 96.7% | inhibition [6] 3.66% | RAM network inhibition [7] 0.63%

O=C(NC1CCCCCCC1)c1c(O)c2ccccc2[nH]c1=O
inactive: growth inhibition [1] -3.12% | growth inhibition [2] 8.01% | viability increase [3] -4.23% | viability [4] 91.6% | viability [5] 92.5% | inhibition [6] 2.4% | RAM network inhibition [7] -0.37%

CC1CCCC(C)N1c1nnc(NC(=O)Cn2c(=O)oc3ccccc32)s1 (configuration not stated)
inactive: growth inhibition [1] -4.67% | growth inhibition [2] 9.9% | viability increase [3] 0.39% | viability [4] 95.1% | viability [5] 99.2% | inhibition [6] 1.85% | RAM network inhibition [7] 3.6%

CCOc1cc(-c2cc(N)n[nH]2)cc(OCC)c1OCC
inactive: growth inhibition [1] -14.5% | growth inhibition [2] -8.22% | viability increase [3] -2.48% | viability [4] 104% | viability [5] 91.5% | inhibition [6] 0.37% | RAM network inhibition [7] 0.35%

CCOc1ccc(-n2c(SC(C)C(=O)OC)nc3c(c2=O)SCC3)cc1 (configuration not stated)
inactive: growth inhibition [1] -6.67% | growth inhibition [2] -19.6% | viability increase [3] -1.08% | viability [4] 89.6% | viability [5] 92.2% | inhibition [6] 0.355% | RAM network inhibition [7] 5.59%

O=C(Cn1cc(C(=O)c2cccs2)c2ccccc21)NCc1ccc2c(c1)OCO2
inactive: growth inhibition [1] -5.79% | growth inhibition [2] -15.1% | viability increase [3] -2.32% | viability [4] 94.6% | viability [5] 86.4% | inhibition [6] 1.08% | RAM network inhibition [7] 2.74%

CCOc1ccc(C2c3c(oc4cc(C)c(C)cc4c3=O)C(=O)N2CCCN2CCOCC2)cc1 (configuration not stated)
inactive: growth inhibition [1] -1.96% | growth inhibition [2] -6.06% | viability increase [3] -3.05% | viability [4] 94.1% | viability [5] 94.6% | inhibition [6] 0.615% | RAM network inhibition [7] 2.24%

CCCCS(=O)(=O)/C=C\C=C/S(=O)(=O)CCCC
inactive: growth inhibition [1] 14.9% | viability increase [3] -7.95% | inhibition [6] -0.535% | RAM network inhibition [7] -3.06%
active: growth inhibition [2] 60% | viability [4] 1.4% | viability [5] 1.36%

COc1ccc2cc(CCNC(=O)C3CCCC3)c(=O)[nH]c2c1
inactive: growth inhibition [1] -6.89% | growth inhibition [2] -9.8% | viability increase [3] -0.27% | viability [4] 109% | viability [5] 98.5% | inhibition [6] 1.08% | RAM network inhibition [7] 0.21%

CN1CCN(CCCNC(=O)c2ccc3c(c2)N(Cc2ccccc2)CCS3)CC1
inactive: growth inhibition [1] -2.21% | growth inhibition [2] -12.1% | viability increase [3] -5.47% | viability [4] 64.8% | viability [5] 67.4% | inhibition [6] 0.9% | RAM network inhibition [7] 4.28%

Cc1cc(C)n(CC(=O)n2c3ccccc3c3ccccc32)n1
inactive: growth inhibition [1] 5.86% | growth inhibition [2] -3.37% | viability increase [3] -3.82% | viability [4] 78.2% | viability [5] 91.7% | inhibition [6] 0.155% | RAM network inhibition [7] -1.18%

CN(C)c1nc(Oc2ccc(/C=N/O)cc2)nc(N(C)C)n1
inactive: growth inhibition [1] -9.5% | growth inhibition [2] 4.05% | viability increase [3] -2.72% | viability [4] 101% | viability [5] 85.1% | inhibition [6] 1.58% | RAM network inhibition [7] 2.8%

COc1cc(NC(=O)C(F)(F)F)cc(OC)c1
inactive: growth inhibition [1] -10.5% | growth inhibition [2] -13.3% | viability increase [3] -0.69% | viability [4] 98.2% | viability [5] 108% | inhibition [6] 0.22% | RAM network inhibition [7] 1.3%

CS(=O)(=O)n1nc(C(=O)N2CCOCC2)nc1N
inactive: growth inhibition [1] -10% | growth inhibition [2] -18.6% | viability increase [3] 0.47% | viability [4] 103% | viability [5] 98.4% | inhibition [6] 2.68% | RAM network inhibition [7] 5.4%

Cc1csc2nc(CNC(=O)CCC(=O)O)cn12
inactive: growth inhibition [1] -8.41% | growth inhibition [2] -2.59% | viability increase [3] -0.98% | viability [4] 101% | viability [5] 99.5% | inhibition [6] 1.4% | RAM network inhibition [7] 2.71%

Cc1ccccc1N1C(=O)C(Cl)=C(N2CCN(c3ccccc3)CC2)C1=O
inactive: growth inhibition [1] -5.42% | growth inhibition [2] -12.1% | viability increase [3] -2.29% | viability [4] 101% | viability [5] 109% | inhibition [6] 0.515% | RAM network inhibition [7] 1.87%

Cc1c(Cl)cccc1NC(=O)CN1C(=O)CSc2ncccc21
inactive: growth inhibition [1] -2.14% | growth inhibition [2] -0.53% | viability increase [3] -1.13% | viability [4] 97.6% | viability [5] 89.5% | inhibition [6] -0.01% | RAM network inhibition [7] -0.13%

CC(CNC(=O)C1CCCCC1)NC(=O)C1CCCCC1 (configuration not stated)
inactive: growth inhibition [1] -7.69% | growth inhibition [2] -6.86% | viability increase [3] 0.64% | viability [4] 89.6% | viability [5] 92.5% | inhibition [6] 0.08% | RAM network inhibition [7] 4%

Oc1c(C(c2cccc(F)c2)N2CCN(Cc3ccccc3)CC2)sc2ncnn12 (configuration not stated)
inactive: growth inhibition [1] -6.58% | growth inhibition [2] 3.16% | viability increase [3] -0.83% | viability [4] 87.7% | viability [5] 80.7% | inhibition [6] 0.05% | RAM network inhibition [7] -2.27%

Cc1cc(C)n(/N=C/c2c[nH]c3ccccc23)c(=O)c1
inactive: growth inhibition [1] -12.3% | growth inhibition [2] -5.84% | viability increase [3] -3.53% | viability [4] 100% | viability [5] 102% | inhibition [6] 0.785% | RAM network inhibition [7] 2.38%

N/C(CC(=O)Nc1cccc(C(F)(F)F)c1)=N/O
inactive: growth inhibition [1] -0.19% | growth inhibition [2] 2.58% | viability increase [3] -1.91% | viability [4] 96.5% | viability [5] 101% | inhibition [6] 1.16% | RAM network inhibition [7] 4.4%

O=C(Cc1c(F)cccc1Cl)c1ccc(O)cc1O
inactive: growth inhibition [1] -10.5% | growth inhibition [2] -0.825% | viability increase [3] -0.88% | viability [4] 99.8% | viability [5] 100% | inhibition [6] 0.3% | RAM network inhibition [7] -1.74%

COc1ccc(-n2c(Cc3cc(=O)[nH]c(=O)[nH]3)nnc2SCC(=O)Nc2ccccc2)cc1
inactive: growth inhibition [1] 5.82% | growth inhibition [2] 3.9% | viability increase [3] 0.25% | viability [4] 105% | viability [5] 98.7% | inhibition [6] 0.48% | RAM network inhibition [7] 2.13%

Cc1ccc(N2C(=O)C(Cl)=C(NCCO)C2=O)c(C)c1
inactive: growth inhibition [1] -4.71% | growth inhibition [2] -2.88% | viability increase [3] -2.47% | viability [4] 105% | viability [5] 100% | inhibition [6] 2.02% | RAM network inhibition [7] 8.82%

NC(=O)c1ccsc1NC(=O)c1ccco1
inactive: growth inhibition [1] 7.15% | growth inhibition [2] 20.1% | viability increase [3] -1.54% | viability [4] 102% | viability [5] 99% | inhibition [6] 1.1% | RAM network inhibition [7] 1.1%

Cc1ccc(-c2nc(NC(=O)CSc3nnc(C)s3)ns2)cc1
inactive: growth inhibition [1] -5.46% | growth inhibition [2] 2.65% | viability increase [3] -0.8% | viability [4] 123% | viability [5] 102% | inhibition [6] 0.34% | RAM network inhibition [7] 2.66%

Nc1ccc(SC(F)(F)F)cc1C(=O)c1ccccc1
inactive: growth inhibition [1] -6.7% | growth inhibition [2] -13.2% | viability increase [3] -0.99% | viability [4] 74% | viability [5] 70.4% | inhibition [6] -2.23% | RAM network inhibition [7] 3.77%

Cc1cccc(C(=O)N2CCN(Cc3ccc4c(c3)OCO4)CC2)c1
inactive: growth inhibition [1] -10.7% | growth inhibition [2] -4.2% | viability increase [3] -1.3% | viability [4] 111% | viability [5] 95.7% | inhibition [6] -0.065% | RAM network inhibition [7] 4.6%

Cc1nn2cc(-c3ccccc3)nc2s1
inactive: growth inhibition [1] -5.37% | growth inhibition [2] -7.45% | viability increase [3] -1.05% | viability [4] 93.3% | viability [5] 91.6% | inhibition [6] 0.575% | RAM network inhibition [7] 4.7%

Cc1cc(C)c(S(=O)(=O)Nc2nnc(C)s2)c(C)c1
inactive: growth inhibition [1] -20.6% | growth inhibition [2] -11.7% | viability increase [3] 3.99% | viability [4] 102% | viability [5] 99.3% | inhibition [6] 0.87% | RAM network inhibition [7] 8.49%

Cc1n[nH]c(C)c1S(=O)(=O)N(CC(=O)Nc1ccc2c(c1)OCCO2)c1ccc(C(C)C)cc1
inactive: growth inhibition [1] 2.8% | growth inhibition [2] 2.67% | viability increase [3] -5.15% | viability [4] 68.1% | viability [5] 63% | inhibition [6] -0.49% | RAM network inhibition [7] 3.78%

Cn1ccnc1SC(=O)N1c2ccccc2Sc2ccccc21
inactive: growth inhibition [1] 0.525% | growth inhibition [2] 0.605% | viability increase [3] -0.9% | viability [4] 88.8% | viability [5] 91.4% | inhibition [6] 1.25% | RAM network inhibition [7] 3.37%

O=C1CCCN1CC(CN1CCOCC1)Sc1nnnn1-c1ccccc1 (configuration not stated)
inactive: growth inhibition [1] -0.73% | growth inhibition [2] 7.22% | viability increase [3] -3.37% | viability [4] 100% | viability [5] 105% | inhibition [6] 1.56% | RAM network inhibition [7] 5.8%

CCOC(=O)N1CCN(C(=O)c2ccc3c(SCC(=O)O)c4c(nc3c2)CCC4)CC1
inactive: growth inhibition [1] -7.38% | growth inhibition [2] 3.22% | viability increase [3] -1.86% | viability [4] 102% | viability [5] 93% | inhibition [6] 0.9% | RAM network inhibition [7] 2.81%

O=C1Nc2cc(Cl)cnc2N2CCCC12 (configuration not stated)
inactive: growth inhibition [1] -2.57% | growth inhibition [2] 8.33% | viability increase [3] -0.67% | viability [4] 97.7% | viability [5] 101% | inhibition [6] 0.905% | RAM network inhibition [7] 0%
